The values that follow come from ChEMBL document CHEMBL6127135, “Generation of BT-Amide, a Bone-Targeted Pyk2 Inhibitor, Effective via Oral Administration, for the Prevention of Glucocorticoid-Induced Bone Loss” (J Med Chem, 2024).

Broadly, the pIC50 is −log10 of the IC50, conventionally taken in molar units. Read a low pIC50 as a high IC50.

The target of data set [1] is Protein-tyrosine kinase 2-beta (Homo sapiens, UniProt Q14289). In words: Inhibition of Pyk2 kinase (unknown origin) by bioluminescent ADP-Glo kinase assay. An outline of the steps: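 ADP-Glo luminescent read-out of ADP formation, run per kit instructions; inhibitors tested as 8-point half-log dilution series, 1 uM down to 0.316 nM. IC50 obtained by fitting dose–response curves with an [inhibitor] vs normalized response model; each compound tested at least 3 times.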
A general note: ADP-Glo first removes unused ATP, then detects ADP through luciferase.

In data set [2] the test system is Mus musculus. Briefly: In vivo inhibition of Glucocorticoid-induced bone loss in C57BL/6 mouse assessed as prevention of bone loss by measuring increase in bone mineral density at 10 mg/kg/day, po treatment initiated 3 days prior to glucocorticoid challenge measured after 2 weeks. As to conditions: time 17.0 day. Type of data set: functional, organism-based. The method, boiled down:
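Female C57BL/6 mice, 4 months old, randomized; oral gavage 10 mg/kg 5 times per week, starting 3 days before subcutaneous slow-release pellet (placebo or prednisolone 2.1 mg/kg/d). Total-body BMD (head and tail excluded) by DEXA after 2 weeks; analysis blinded. Two-way ANOVA with Tukey post hoc, N = 9–10.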

A short description of data set [3]: Toxicity in Glucocorticoid-induced C57BL/6 mouse bone loss model assessed as adverse effect by measuring mouse with skin lesions at 10 mg/kg/day, po treatment initiated 3 days prior to glucocorticoid challenge measured after 2 weeks. It counts as organism-based. As to conditions: in vivo, 408 h, time 17 day. An outline of the steps: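 Female C57BL/6 mice, 4 months old; oral gavage 10 mg/kg 5 times per week from 3 days before placebo or prednisolone (2.1 mg/kg/d) pellet implantation. Mice scored for development of skin lesions during the study.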

Data set [4] can be described thus: Toxicity in Glucocorticoid-induced C57BL/6 mouse bone loss model assessed as adverse effect at 10 mg/kg/day, po treatment initiated 3 days prior to glucocorticoid challenge measured after 2 weeks. To be noted: in vivo, 408 h, time 17 day. It counts as organism-based.
A short description of data set [5]: Toxicity in Glucocorticoid-induced C57BL/6 mouse bone loss model assessed as circulating organ toxicity in serum by measuring Albumin at 10 mg/kg/day, po treatment initiated 3 days prior to glucocorticoid challenge measured after 2 weeks. It counts as organism-based. To be noted: in vivo, 408 h, time 17 day. An outline of the steps: (§1)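 Same mouse regimen: 4-month-old female C57BL/6, gavage 10 mg/kg 5×/week, prednisolone 2.1 mg/kg/d or placebo pellets. At study end, blood collected after isoflurane sedation and euthanasia. 14-parameter Comprehensive Diagnostic Profile analyser panel on plasma. Untreated and vehicle mice served as controls. N = 9–10, mean ± SD.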

A short description of data set [6]: Toxicity in Glucocorticoid-induced C57BL/6 mouse bone loss model assessed as circulating organ toxicity in serum by measuring alkaline phosphatase at 10 mg/kg/day, po treatment initiated 3 days prior to glucocorticoid challenge measured after 2 weeks. It counts as organism-based. To be noted: in vivo, 408 h, time 17 day. An outline of the steps: as §1
The nature of data set [7]: Toxicity in Glucocorticoid-induced C57BL/6 mouse bone loss model assessed as circulating organ toxicity in serum by measuring […] at 10 mg/kg/day, po treatment initiated 3 days prior to glucocorticoid challenge measured after 2 weeks. It counts as organism-based. As to conditions: in vivo, 408 h, time 17 day. The method, boiled down:
as §1

Data set [8] in a line: Toxicity in Glucocorticoid-induced C57BL/6 mouse bone loss model assessed as circulating organ toxicity in serum by measuring amylase at 10 mg/kg/day, po treatment initiated 3 days prior to glucocorticoid challenge measured after 2 weeks. It counts as organism-based. As to conditions: in vivo, 408 h, time 17 day. The method, boiled down: as §1
Data set [9] in a line: Toxicity in Glucocorticoid-induced C57BL/6 mouse bone loss model assessed as circulating organ toxicity in serum by measuring blood urea nitrogen at 10 mg/kg/day, po treatment initiated 3 days prior to glucocorticoid challenge measured after 2 weeks. It counts as organism-based. As to conditions: in vivo, 408 h, time 17 day. An outline of the steps:
as §1

Data set [10] in a line: Toxicity in Glucocorticoid-induced C57BL/6 mouse bone loss model assessed as circulating organ toxicity in serum by measuring calcium at 10 mg/kg/day, po treatment initiated 3 days prior to glucocorticoid challenge measured after 2 weeks. Type of data set: organism-based. To be noted: in vivo, 408 h, time 17 day. An outline of the steps: as §1
Data set [11] is described as follows: Toxicity in Glucocorticoid-induced C57BL/6 mouse bone loss model assessed as circulating organ toxicity in serum by measuring creatinine at 10 mg/kg/day, po treatment initiated 3 days prior to glucocorticoid challenge measured after 2 weeks. Type of data set: organism-based. To be noted: in vivo, 408 h, time 17 day. The method, boiled down: as §1
Data set [12] in a line: Toxicity in Glucocorticoid-induced C57BL/6 mouse bone loss model assessed as circulating organ toxicity in serum by measuring glucose at 10 mg/kg/day, po treatment initiated 3 days prior to glucocorticoid challenge measured after 2 weeks. It counts as organism-based. As to conditions: in vivo, 408 h, time 17 day. An outline of the steps: as §1
The nature of data set [13]: Toxicity in Glucocorticoid-induced C57BL/6 mouse bone loss model assessed as circulating organ toxicity in serum by measuring potassium at 10 mg/kg/day, po treatment initiated 3 days prior to glucocorticoid challenge measured after 2 weeks. To be noted: in vivo, 408 h, time 17 day. It counts as organism-based. An outline of the steps:
as §1

Data set [14] is described as follows: Toxicity in Glucocorticoid-induced C57BL/6 mouse bone loss model assessed as circulating organ toxicity in serum by measuring sodium at 10 mg/kg/day, po treatment initiated 3 days prior to glucocorticoid challenge measured after 2 weeks. It counts as organism-based. To be noted: in vivo, 408 h, time 17 day. An outline of the steps:
as §1

Data set [15] is described as follows: Toxicity in Glucocorticoid-induced C57BL/6 mouse bone loss model assessed as circulating organ toxicity in serum by measuring phosphorus at 10 mg/kg/day, po treatment initiated 3 days prior to glucocorticoid challenge measured after 2 weeks. It counts as organism-based. To be noted: in vivo, 408 h, time 17 day. An outline of the steps: as §1
Data set [16] is described as follows: Toxicity in Glucocorticoid-induced C57BL/6 mouse bone loss model assessed as circulating organ toxicity in serum by measuring total bilirubin at 10 mg/kg/day, po treatment initiated 3 days prior to glucocorticoid challenge measured after 2 weeks. Type of data set: organism-based. As to conditions: in vivo, 408 h, time 17 day. An outline of the steps: as §1

Data set [17] is described as follows: Toxicity in Glucocorticoid-induced C57BL/6 mouse bone loss model assessed as circulating organ toxicity in serum by measuring Total protein at 10 mg/kg/day, po treatment initiated 3 days prior to glucocorticoid challenge measured after 2 weeks. It counts as organism-based. To be noted: in vivo, 408 h, time 17 day. An outline of the steps: as §1

pIC50: −log10 of the molar value. The source made the active and inactive calls. No cut-off for these calls is given here.

Sequence of Protein-tyrosine kinase 2-beta (Q14289 whole entry): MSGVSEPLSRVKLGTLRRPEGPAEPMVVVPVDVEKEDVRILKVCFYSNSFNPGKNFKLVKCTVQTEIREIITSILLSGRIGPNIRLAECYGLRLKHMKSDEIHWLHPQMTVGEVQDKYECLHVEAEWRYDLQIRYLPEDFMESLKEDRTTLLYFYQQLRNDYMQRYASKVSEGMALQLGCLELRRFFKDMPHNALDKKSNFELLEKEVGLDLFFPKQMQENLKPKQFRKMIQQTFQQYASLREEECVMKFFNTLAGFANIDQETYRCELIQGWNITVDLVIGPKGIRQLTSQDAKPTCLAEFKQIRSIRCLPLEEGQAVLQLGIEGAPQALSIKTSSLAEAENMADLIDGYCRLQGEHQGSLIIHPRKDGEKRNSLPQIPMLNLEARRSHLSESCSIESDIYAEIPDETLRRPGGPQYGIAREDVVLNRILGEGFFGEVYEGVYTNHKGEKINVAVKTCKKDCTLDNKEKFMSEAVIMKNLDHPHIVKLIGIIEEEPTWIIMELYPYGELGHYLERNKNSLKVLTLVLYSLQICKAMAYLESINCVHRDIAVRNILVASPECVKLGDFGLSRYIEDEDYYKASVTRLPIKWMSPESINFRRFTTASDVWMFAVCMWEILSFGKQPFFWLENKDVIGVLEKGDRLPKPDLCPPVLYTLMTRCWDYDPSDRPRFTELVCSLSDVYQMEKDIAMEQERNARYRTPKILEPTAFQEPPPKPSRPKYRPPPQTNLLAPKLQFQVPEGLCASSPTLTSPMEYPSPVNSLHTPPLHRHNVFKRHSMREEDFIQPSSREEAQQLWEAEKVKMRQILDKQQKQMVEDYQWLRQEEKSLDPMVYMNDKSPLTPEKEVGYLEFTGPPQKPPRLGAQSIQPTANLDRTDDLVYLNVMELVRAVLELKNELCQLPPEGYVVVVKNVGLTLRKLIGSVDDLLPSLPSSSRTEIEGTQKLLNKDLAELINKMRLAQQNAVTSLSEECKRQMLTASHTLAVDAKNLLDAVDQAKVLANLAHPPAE

The compound `CNC(=O)c1ccccc1Nc1nc(Nc2ccc(N3CCC(O)CC3)cc2OC)ncc1Cl` showed a pIC50 in [1] of 6.99.
For the compound `CNC(=O)c1ccccc1Nc1nc(Nc2ccc(OC(=O)CCCCC(=O)NCCCC(O)(P(=O)(O)O)P(=O)(O)O)cc2OC)ncc1Cl`, the result in data set [2] was inactive. Also, the Activity entry in data set [3] is listed as “Non-Toxic”.
Consider `CNC(=O)c1ccccc1Nc1nc(Nc2ccc(N3CCOCC3)cc2OC)ncc1Cl`, for which the pIC50 in [1] was 7.77. The result in data set [2] was Active. Besides, in data set [3], the Activity turned out to be 15%.
`CNC(=O)c1ccccc1Nc1nc(Nc2ccc(N)cc2OC)ncc1Cl` had a pIC50 in [1] of 7.36.
For `CNC(=O)c1ccccc1Nc1nc(Nc2ccc(NC(=O)CCCCC(=O)NCCCC(O)(P(=O)(O)O)P(=O)(O)O)cc2OC)ncc1Cl`, in [1], the pIC50 was 7.35. The result in [2] was Active. For the same compound, the Activity result in data set [4], in [5], in data set [6], in [7], in data set [8] and in data set [9] was “Non-Toxic” throughout. Besides, the Activity result in [10], in data set [11], in [12], in data set [13], in [14] and in data set [15] was “Non-Toxic” each time. Besides, the Activity result in [16] and in data set [17] was “Non-Toxic” throughout.
